Results as given in ChEMBL document CHEMBL1127058, “The synthesis and biochemical pharmacology of enantiomerically pure methylated oxotremorine derivatives” (J Med Chem, 1993).
Values joined by “and” are separate entries in the source; they are usually repeats but may differ in a detail not shown here. Identical values can stand only once.

Tests used:
[1] = target: T1, Muscarinic acetylcholine receptor M2 (Rattus norvegicus) (UniProt P10980); assay: Relative [3H]QNB and [3H]-CD binding to muscarinic M2 receptor
T1 sequence (whole entry): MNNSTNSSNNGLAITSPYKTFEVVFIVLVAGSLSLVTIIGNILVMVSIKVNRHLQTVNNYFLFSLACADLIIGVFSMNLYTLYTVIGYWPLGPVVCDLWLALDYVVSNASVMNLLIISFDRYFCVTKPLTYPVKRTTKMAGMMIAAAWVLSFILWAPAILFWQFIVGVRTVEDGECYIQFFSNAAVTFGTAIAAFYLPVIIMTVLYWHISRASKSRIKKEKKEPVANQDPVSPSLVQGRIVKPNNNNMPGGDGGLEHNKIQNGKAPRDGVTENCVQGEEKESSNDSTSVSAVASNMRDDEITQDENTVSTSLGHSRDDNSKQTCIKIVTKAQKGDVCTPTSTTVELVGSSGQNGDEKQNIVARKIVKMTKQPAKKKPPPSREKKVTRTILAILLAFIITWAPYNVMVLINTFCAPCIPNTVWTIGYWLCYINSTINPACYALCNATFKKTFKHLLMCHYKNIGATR

[2] = target: T2, Muscarinic acetylcholine receptor M2 (Rattus norvegicus, UniProt P10980); assay: Binding affinity at [3H]CD radiolabeled muscarinic M2 receptor in rat cortex.; format: tissue-based
T2 sequence (P10980 whole entry): T1 sequence (whole entry)
Outline: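 Rat cortex (male Wistar, 200–250 g) homogenized in ice-cold 10 mM Na/K phosphate, pH 7.4, diluted 1:300; ~0.75 mg protein per 2.0 mL. [3H]CD 1 nM, 120 min at 25 °C. Filtration onto PEI-soaked GF/B filters, scintillation counting; Ki from one-site competitive fit.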

[3] = target: T2, Muscarinic acetylcholine receptor M2; assay: Binding affinity at [3H]QNB and GppNHp radiolabeled muscarinic M2 receptor in rat heart.
Outline: (§1)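 Washed rat heart membranes (male Wistar; 4800g pellet, 1:750, 0.15–0.2 mg protein/2.0 mL) in 10 mM NaKPB pH 7.4 with Gpp(NH)p 10 μM final. Filter binding, scintillation counting; apparent Ki from one-site fit.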

[4] = target: T2, Muscarinic acetylcholine receptor M2; assay: Binding affinity at [3H]QNB radiolabeled muscarinic M2 receptor in rat heart.
Outline: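 Rat heart (male Wistar) minced and Polytron-homogenized in 10 mM NaKPB pH 7.4, spun 4800g 15 min 4 °C, resuspended, gauze-filtered, diluted 1:750 (0.15–0.2 mg protein/2.0 mL). Filtration, scintillation; one-site Ki.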

[5] = target: T2, Muscarinic acetylcholine receptor M2; assay: Binding affinity at [3H]QNB radiolabeled muscarinic M2 receptor in rat cortex.; format: tissue-based
Outline: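 Cortex from male Wistar rats homogenized in 10 mM NaKPB pH 7.4, diluted 1:3000 (~0.1 mg protein/2.0 mL).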

[6] = target: T3, Muscarinic acetylcholine receptor M1 (Rattus norvegicus, UniProt P08482); assay: Binding affinity at [3H]PZ radiolabeled muscarinic M1 receptor in rat cortex.; format: tissue-based
T3 sequence (P08482 whole entry): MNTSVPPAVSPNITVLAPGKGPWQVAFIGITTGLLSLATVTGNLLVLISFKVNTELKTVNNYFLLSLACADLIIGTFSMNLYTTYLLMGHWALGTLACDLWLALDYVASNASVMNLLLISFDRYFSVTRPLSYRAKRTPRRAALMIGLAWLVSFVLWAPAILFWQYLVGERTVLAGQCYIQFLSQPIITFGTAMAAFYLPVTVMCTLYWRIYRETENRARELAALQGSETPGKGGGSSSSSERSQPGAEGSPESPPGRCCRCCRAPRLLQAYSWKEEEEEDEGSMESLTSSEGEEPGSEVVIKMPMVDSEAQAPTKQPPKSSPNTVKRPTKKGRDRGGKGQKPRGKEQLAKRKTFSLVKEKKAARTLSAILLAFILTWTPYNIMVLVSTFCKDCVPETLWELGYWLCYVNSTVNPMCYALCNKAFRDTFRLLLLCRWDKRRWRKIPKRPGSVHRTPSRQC
Outline: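 Male Wistar rat cerebral cortex homogenate in ice-cold 10 mM NaKPB pH 7.4, diluted 1:400 (~0.55 mg protein/2.0 mL). [3H]PZ 0.1 nM, 60 min at 25 °C. Filtered on PEI-treated GF/B, scintillation read; apparent Ki by one-site nonlinear regression; one or two determinations.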

[7] = Ratio of [3H]QNB+GppNHp/[3H]-PZ was determined
[8] = target: Muscarinic receptor M1 and M2 (Rattus norvegicus) (UniProt P08482+P10980); assay: Ratio of [3H]QNB+GppNHp/[3H]-QNB; format: protein assay
[9] = Ratio of [3H]QNB+/[3H]-PZ was determined
[10] = target: T2, Muscarinic acetylcholine receptor M2; assay: Tested for binding affinity to [3H]QNB and GppNHp radiolabeled muscarinic M2 receptor in rat heart; outline: as §1

SMILES	Ratio [1]	Ki [2]	Ki [3]	Ki [4]	Ki [5]	Ki [6]	Ratio [7]	Ratio [8]	Ratio [9]	Ki [10]
C[C@@H]1CCN(CC#CCN(C)C)C1=O	125	0.071 µM	9.3 µM	0.24 µM	8.9 µM	6.8 µM	–	–	–	–
C[C@@H]1CCN(CC#CCN2CCCC2)C1=O	19	0.023 µM	0.43 µM	0.09 µM	0.43 µM	0.25 µM	–	–	–	–
CN(C)CC#CCN1CCCC1=O	460	0.0063 µM	1.6 µM	0.07 µM	2.9 µM	6.8 µM	–	–	–	–
O=C1CCCN1CC#CCN1CCCCC1	2.2	0.056 µM	0.35 µM	0.07 µM	0.12 µM	0.13 µM	2.7	5	0.54	–
CC1CCN(CC#CCN(C)C)C1=O (centres undefined)	85	0.26 µM	13 µM	1.3 µM	22 µM	212 µM	–	–	–	–
C[C@H]1CC(=O)N(CC#CC[N+](C)(C)C)C1	–	0.45 µM	–	1.9 µM	> 100 µM	108 µM	–	0.23	–	> 100 µM
CC(=O)N(C)C(C)C#CCN1CCCC1 (centres undefined)	19.5	0.004 µM	–	0.07 µM	0.08 µM	0.04 µM	–	2.5 and 5.1 and 1.8	–	0.18 µM
C[C@H]1CC(=O)N(CC#CCN(C)C)C1	–	> 10 µM	> 100 µM	> 100 µM	150 µM	15 µM	–	> 100	–	–
C[C@H]1CCN(CC#CCN(C)C)C1=O	–	0.63 µM	30 µM	21 µM	> 100 µM	1080 µM	–	1.4	–	–
CC1CCN(CC#CCN2CCCC2)C1=O (centres undefined)	48	0.015 µM	1.1 µM	0.08 µM	0.71 µM	0.29 µM	–	–	–	–
C[C@@H]1CC(=O)N(CC#CCN2CCCC2)C1	1.9	2.5 µM	27 µM	13 µM	4.7 µM	1.3 µM	21	2	–	–
C[C@@H]1CC(=O)N(CC#CCN(C)C)C1	–	> 10 µM	> 100 µM	> 100 µM	> 1000 µM	> 100 µM	–	> 100	–	–
C[N+](C)(C)CC#CCN1CCCC1=O [OXOTREMORINE METHIODIDE]	1200	0.00078 µM	1.5 µM	0.06 µM	0.91 µM	1.2 µM	–	–	–	–
C[C@H]1CCN(CC#CCN2CCCC2)C1=O	–	0.055 µM	3.3 µM	0.11 µM	2.9 µM	2.2 µM	1.5	32	–	–
O=C1CCCN1CC#CCN1CCCC1 [OXOTREMORINE]	–	0.0005 µM	0.16 µM	0.005 µM	0.06 µM	0.12 µM	–	–	–	–
C[C@H]1CC(=O)N(CC#CCN2CCCC2)C1	1.6	1.5 µM	6 µM	3.8 µM	2.3 µM	0.51 µM	–	–	–	–
C[C@@H]1CC(=O)N(CC#CC[N+](C)(C)C)C1	–	0.98 µM	52 µM	21 µM	> 100 µM	> 109 µM	5.7	2.4	–	–
